pEC50, pIC50: −log10 of the molar value.
Tested on: Human immunodeficiency virus 1
Test: Antiviral activity against HIV1 3B infected in human MT4 cells assessed as inhibition of virus-induced cytopathic effect by MTT assay
Format: functional
Conditions: Human immunodeficiency virus 1, 3B
Outline: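 HIV-1 IIIB stock titred on MT-4 cells to find CCID50. MT-4 cells infected with 100–300 CCID50 in the presence of fivefold serial drug dilutions. Protection from virus-induced cytopathic effect read by MTT reduction to formazan, measured spectrophotometrically. EC50 taken as the concentration giving 50% protection.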

| SMILES | pEC50 |
| --- | --- |
| Oc1cc(-c2ccc3cc(O)c(O)c(O)c3c2)cc(O)c1O | 6.00 |

Tested on: not listed separately
Test: Therapeutic index, ratio of CC50 for human HeLaP4 cells to EC50 for HIV1 […]
Format: cell-based
Conditions: read-out: Ratio CC50/EC50

| SMILES | selectivity ratio |
| --- | --- |
| O=C1C(=O)c2cc(-c3cc(O)c(O)c(O)c3)ccc2C(Oc2c(O)cc(-c3ccc4cc(O)c(O)c(O)c4c3)cc2O)=C1O | 74 |
| Oc1ccc(-c2ccc3cc(O)c(O)cc3c2)cc1O | 5 |

Tested on: MT4
Test: Cytotoxicity gainst human MT4 cells after 3 days by MTT assay
Format: cell-based
Conditions: MT4, 72 h
Outline: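 MT-4 cells in the MT-4/MTT format. CC50 determined in parallel with the antiviral EC50 using the MTT formazan read-out.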

| SMILES | CC50 [µM] |
| --- | --- |
| Oc1cc(-c2ccc3cc(O)c(O)c(O)c3c2)cc(O)c1O | > 1 |

Tested on: not listed separately
Test: Cytotoxicity gainst human HeLaP4 cells after 3 days by MTT assay
Format: cell-based
Conditions: not given

| SMILES | CC50 at 72 h [µM] |
| --- | --- |
| O=C1C(=O)c2cc(-c3cc(O)c(O)c(O)c3)ccc2C(Oc2c(O)cc(-c3ccc4cc(O)c(O)c(O)c4c3)cc2O)=C1O | 85 |
| Oc1cccc(-c2ccc3c(O)c(O)ccc3c2)c1O | > 100 |
| Oc1ccc(-c2ccc3c(O)c(O)ccc3c2)cc1O | > 100 |
| Oc1ccc(-c2ccc3cc(O)c(O)cc3c2)cc1O | 51 |

Tested on: Human immunodeficiency virus 1
Test: Antiviral activity against HIV1 […] in human HeLaP4 cells assessed as beta-galactosidase activity after 72 hrs
Format: functional, organism-based
Conditions: Human immunodeficiency virus 1, HeLaP4, 72 h
Outline: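 Virus (HIV-1 pNL4-3) made by transfecting P4 cells with the genomic clone. Infected CEM4fx cells in triplicate grown with increasing drug concentrations for 3 days. Supernatants collected at 72 h were used to infect HeLa-CD4-β-gal (P4) reporter cells for 24 h. Cells were lysed (50 mM 2-mercaptoethanol, 10 mM MgSO4, 25 mM EDTA, 0.125% NP40), incubated with CPRG, and read at 570 nm. Replicates averaged.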

| SMILES | pEC50 |
| --- | --- |
| O=C1C(=O)c2cc(-c3cc(O)c(O)c(O)c3)ccc2C(Oc2c(O)cc(-c3ccc4cc(O)c(O)c(O)c4c3)cc2O)=C1O | 5.94 |
| Oc1cccc(-c2ccc3c(O)c(O)ccc3c2)c1O | < 4.00 |
| Oc1ccc(-c2ccc3c(O)c(O)ccc3c2)cc1O | 4.40 |
| Oc1ccc(-c2ccc3cc(O)c(O)cc3c2)cc1O | 5.00 |

Biological target: Human immunodeficiency virus type 1 integrase (Human immunodeficiency virus 1, UniProt Q7ZJM1)
Sequence (Q7ZJM1 whole entry): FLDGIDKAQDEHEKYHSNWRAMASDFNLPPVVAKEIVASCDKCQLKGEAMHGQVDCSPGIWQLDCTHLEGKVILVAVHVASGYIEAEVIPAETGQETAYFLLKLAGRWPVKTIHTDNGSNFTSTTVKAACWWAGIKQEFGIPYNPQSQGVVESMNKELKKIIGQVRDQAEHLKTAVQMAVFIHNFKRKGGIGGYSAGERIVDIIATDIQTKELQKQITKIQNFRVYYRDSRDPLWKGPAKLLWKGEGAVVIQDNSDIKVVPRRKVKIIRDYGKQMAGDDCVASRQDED
Test: Inhibition of HIV1 integrase after 1 hr by ELISA
Conditions: not given
Outline: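 ELISA with annealed oligos (7 nM): a 3′-biotin strand and a 5′-digoxigenin complementary strand. Integrase was diluted in 750 mM NaCl, 10 mM Tris pH 7.6, 10% glycerol, 1 mM β-mercaptoethanol, 0.1 mg/mL BSA. Reaction in 10 mM MgCl₂, 5 mM DTT, 20 mM HEPES pH 7.5, 5% PEG, 15% DMSO, 1 h at 37 °C. Detection by immunosorbent assay on avidin-coated plates.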

| pIC50 | SMILES |
| --- | --- |
| 5.00 | Oc1ccc2cc(-c3ccc(C(F)(F)F)cc3)ccc2c1O |
| 5.14 | Oc1ccc2cc(-c3ccccc3F)ccc2c1O |
| 5.00 | Oc1ccc2cc(-c3cccc(C(F)(F)F)c3)ccc2c1O |
| 5.22 | Oc1ccc2cc(-c3ccccc3C(F)(F)F)ccc2c1O |
| 5.00 | Oc1ccccc1-c1ccc2c(O)c(O)ccc2c1 |

The next lines start with the molecule.

| SMILES | pIC50 |
| --- | --- |
| Oc1ccc2cc(-c3ccccc3)ccc2c1O | 5.22 |
| Oc1ccc(-c2ccc3c(O)c(O)ccc3c2)cc1 | 5.09 |
| Oc1ccc2cc(-c3cccc(F)c3)ccc2c1O | 5.02 |
| O=C1C(=O)c2cc(-c3cc(O)c(O)c(O)c3)ccc2C(Oc2c(O)cc(-c3ccc4cc(O)c(O)c(O)c4c3)cc2O)=C1O | 6.07 |
| Oc1cccc(-c2ccc3c(O)c(O)ccc3c2)c1O | 6.00 |
| Oc1cc(-c2ccc3cc(O)c(O)c(O)c3c2)cc(O)c1O | 6.30 |
| Oc1ccc(-c2ccc3c(O)c(O)ccc3c2)cc1O | 5.66 |
| Oc1ccc2cc(-c3ccc(F)cc3)ccc2c1O | 5.10 |
| Oc1cccc(-c2ccc3c(O)c(O)ccc3c2)c1 | 5.32 |

Tested on: not listed separately
Test: Therapeutic index, ratio of CC50 for human MT4 cells to EC50 for HIV1 3B
Format: cell-based
Conditions: read-out: Ratio CC50/EC50
Outline: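 MT-4 cells were infected with 100–300 CCID₅₀ of HIV-1 IIIB, with the CCID₅₀ titrated on MT-4 cells. Drugs were added as fivefold serial dilutions. Protection from virus-induced cytopathic effect was read by MTT reduction to formazan, giving EC₅₀, and CC₅₀ was determined in parallel.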

| SMILES | selectivity ratio |
| --- | --- |
| O=C1C(=O)c2cc(-c3cc(O)c(O)c(O)c3)ccc2C(Oc2c(O)cc(-c3ccc4cc(O)c(O)c(O)c4c3)cc2O)=C1O | 19 |
